Tests used:
[1] = molecular target: T1, CYP1A1/CYP1A2 (Homo sapiens, UniProt P04798); assay: Effect on CYP1A1/CYP1A2 in human liver assessed as 7-ethoxyresorufin O-deethylation at 100 uM relative to control; format: ADME, tissue-based; conditions: probe 7-ethoxyresorufin, read-out: Activity
T1 sequence (P04798 whole entry): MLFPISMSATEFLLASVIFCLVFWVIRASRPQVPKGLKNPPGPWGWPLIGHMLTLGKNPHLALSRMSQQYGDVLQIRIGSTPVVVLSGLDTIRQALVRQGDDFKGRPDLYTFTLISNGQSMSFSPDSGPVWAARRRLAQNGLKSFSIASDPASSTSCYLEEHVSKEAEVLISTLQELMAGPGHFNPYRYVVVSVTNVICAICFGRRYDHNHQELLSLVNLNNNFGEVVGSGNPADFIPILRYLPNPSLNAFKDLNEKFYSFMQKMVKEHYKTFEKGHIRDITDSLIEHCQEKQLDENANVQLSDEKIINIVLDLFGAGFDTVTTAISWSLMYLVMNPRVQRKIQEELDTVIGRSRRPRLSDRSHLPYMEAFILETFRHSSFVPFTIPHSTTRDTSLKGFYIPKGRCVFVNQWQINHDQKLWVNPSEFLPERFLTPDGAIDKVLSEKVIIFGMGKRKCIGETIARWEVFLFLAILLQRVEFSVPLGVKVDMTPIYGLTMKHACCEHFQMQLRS
Procedure, shortened: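 Human liver microsomes (0.1–0.5 mg protein) in 0.1 M phosphate pH 7.4 with 0.1 mM EDTA and NADPH-generating system. […] Metabolite formation by HPLC, in triplicate; mean expressed as % of control.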

[2] = test system: Mycobacterium tuberculosis; assay: Antimycobacterial activity against Mycobacterium tuberculosis Kurono infected ICR mouse assessed as reduction in viable lung bacterial count at 160 mg/kg, po administered once daily measured after 28 days; format: functional
Procedure, shortened: (§1)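 ICR mice infected via caudal vein with 8.6 × 10^4 CFU M. tuberculosis Kurono; after 28 d, stratified randomisation (n = 5/group), then oral dosing once daily for 28 d in 5% gum arabic, 2-fold dose series. Lungs homogenised in water, dilutions plated on 7H11 agar, colonies counted after 14 d at 37 °C; log10 CFU.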

[3] = Cmax in human at 850 mg, po; format: ADME, organism-based; design: dose 850 mg, route oral; conditions: in vivo
[4] = AUC (0 to t) in human at 850 mg, po; format: ADME, organism-based; conditions: plasma
[5] = molecular target: T2, CYP2A6 (Homo sapiens, UniProt P11509); assay: Effect on CYP2A6 in human liver assessed as coumarin 7-hydroxylation at 100 uM relative to control; format: ADME, tissue-based; conditions: probe coumarin, read-out: Activity
T2 sequence (P11509 whole entry): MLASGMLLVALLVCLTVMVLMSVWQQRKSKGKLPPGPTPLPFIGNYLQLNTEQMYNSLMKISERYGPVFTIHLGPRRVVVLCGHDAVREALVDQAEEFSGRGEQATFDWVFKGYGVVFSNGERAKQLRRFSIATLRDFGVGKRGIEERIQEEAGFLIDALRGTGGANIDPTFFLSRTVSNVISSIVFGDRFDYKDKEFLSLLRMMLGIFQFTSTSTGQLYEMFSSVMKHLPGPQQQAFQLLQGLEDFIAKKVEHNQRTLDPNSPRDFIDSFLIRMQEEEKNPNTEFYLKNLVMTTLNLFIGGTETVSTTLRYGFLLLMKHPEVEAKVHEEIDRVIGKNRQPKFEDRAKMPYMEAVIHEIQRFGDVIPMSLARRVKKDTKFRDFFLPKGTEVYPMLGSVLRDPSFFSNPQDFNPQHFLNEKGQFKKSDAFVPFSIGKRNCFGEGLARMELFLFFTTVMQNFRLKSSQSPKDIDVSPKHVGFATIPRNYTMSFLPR

[6] = molecular target: CYP2E1 (Homo sapiens, UniProt P05181); assay: Effect on CYP2E1 in human liver assessed as chlorzoxazone 6-hydroxylation at 100 uM relative to control; format: ADME, tissue-based; conditions: probe chlorzoxazone, read-out: Activity
Sequence of CYP2E1 (P05181 whole entry): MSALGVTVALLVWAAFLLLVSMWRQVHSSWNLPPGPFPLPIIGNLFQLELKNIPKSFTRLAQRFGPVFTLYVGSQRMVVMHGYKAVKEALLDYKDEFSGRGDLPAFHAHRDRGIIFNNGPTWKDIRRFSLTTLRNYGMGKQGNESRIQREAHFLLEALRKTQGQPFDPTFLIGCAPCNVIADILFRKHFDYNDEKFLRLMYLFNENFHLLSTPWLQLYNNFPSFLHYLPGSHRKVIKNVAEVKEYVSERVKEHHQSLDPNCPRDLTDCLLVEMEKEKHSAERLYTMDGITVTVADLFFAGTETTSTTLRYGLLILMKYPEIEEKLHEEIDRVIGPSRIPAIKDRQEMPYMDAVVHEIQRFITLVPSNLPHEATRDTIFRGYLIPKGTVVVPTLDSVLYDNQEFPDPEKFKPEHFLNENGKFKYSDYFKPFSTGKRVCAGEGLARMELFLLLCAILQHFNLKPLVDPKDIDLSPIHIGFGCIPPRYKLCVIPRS

[7] = test system: Mycobacterium tuberculosis; assay: Antimycobacterial activity against Mycobacterium tuberculosis Kurono infected ICR mouse assessed as reduction in viable lung bacterial count at 5 mg/kg, po administered once daily measured after 28 days; format: functional; procedure, shortened: as §1
[8] = AUC (0 to t) in human at 300 mg, po; format: ADME, organism-based; conditions: plasma
[9] = test system: Mycobacterium tuberculosis; assay: Antimycobacterial activity against Mycobacterium tuberculosis Kurono infected ICR mouse assessed as reduction in viable lung bacterial count at 3.5 mg/kg, po administered once daily measured after 28 days; format: functional; procedure, shortened: as §1
[10] = Plasma concentration in Mycobacterium bovis BCG infected tuberculosis mouse model at 5 mg/kg, po after 0.5 hrs; format: ADME, organism-based; design: dose 5 mg/kg, route oral
Procedure, shortened: (§2)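 The agent, dissolved or suspended in 5% gum arabic, was then given orally. At each time point, about 1 ml of blood was drawn from the abdominal post cava under ether into a heparinised syringe and centrifuged at 3,000 rpm, 5 °C. Plasma (0.1 ml) was mixed with 0.2 ml acetonitrile.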

[11] = Plasma concentration in Mycobacterium bovis BCG infected tuberculosis mouse model at 5 mg/kg, po after 1 hr; format: ADME, organism-based; design: dose 5 mg/kg, route oral; procedure, shortened: as §2
[12] = Plasma concentration in Mycobacterium bovis BCG infected tuberculosis mouse model at 5 mg/kg, po after 2 hrs; format: ADME, organism-based; design: dose 5 mg/kg, route oral; procedure, shortened: as §2
[13] = Plasma concentration in Mycobacterium bovis BCG infected tuberculosis mouse model at 5 mg/kg, po after 4 hrs; format: ADME, organism-based; design: dose 5 mg/kg, route oral; procedure, shortened: as §2
[14] = Plasma concentration in Mycobacterium bovis BCG infected tuberculosis mouse model at 5 mg/kg, po after 8 hrs; format: ADME, organism-based; design: dose 5 mg/kg, route oral; procedure, shortened: as §2
[15] = Plasma concentration in Mycobacterium bovis BCG infected tuberculosis mouse model at 5 mg/kg, po after 16 hrs; format: ADME, organism-based; design: dose 5 mg/kg, route oral; procedure, shortened: as §2
[16] = test system: Mycobacterium tuberculosis; assay: Antimycobacterial activity against Mycobacterium tuberculosis Kurono infected po dosed BALB/c mouse assessed as reduction in viable lung bacterial count administered once daily; format: functional, organism-based
Procedure, shortened: (§3)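 From day 1, randomised by body weight (n = 5/group) and dosed orally once daily for 10 d, 10 to 0.313 mg/kg in 2-fold steps, in 5% gum arabic. Lung homogenates plated on 7H11 agar, colonies counted after 14 d; log10 CFU.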

[17] = test system: Mycobacterium tuberculosis; assay: Antimycobacterial activity against Mycobacterium tuberculosis Kurono infected po dosed immunocompromized BALB/c mouse assessed as reduction in viable lung bacterial count administered once daily; format: functional, organism-based; procedure, shortened: as §3
[18] = test system: Liver microsomes; assay: Stability in human liver microsomes; format: ADME, Microsome
Procedure, shortened: (§4)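 Liver microsomes (1 mg/ml protein) incubated with 100 µM drug, 2.5 mM NADPH and 2.5 mM NADH in 100 mM phosphate pH 7.4 with 1% DMSO. Run in duplicate, 2 h at 37 °C with shaking. Extracted with acetonitrile/ethyl acetate; analysed by HPLC and LC-ESI-MS/MS.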

[19] = test system: Liver microsomes; assay: Stability in rat liver microsomes; format: ADME, Microsome; procedure, shortened: as §4
[20] = Stability in mouse liver microsomes; format: ADME, Microsome; procedure, shortened: as §4
[21] = Stability in dog liver microsomes; format: ADME, Canis lupus familiaris, Microsome; procedure, shortened: as §4
[22] = Stability in rabbit liver microsomes; format: ADME, Oryctolagus cuniculus, Microsome; procedure, shortened: as §4
[23] = Stability in monkey liver microsomes; format: ADME, Macaca mulatta, Microsome; conditions: rhesus monkey; procedure, shortened: as §4
[24] = test system: Salmonella typhimurium; assay: Toxic mutagenic effect in Salmonella Typhimurium TA1535 in presence of rat liver microsomes after 48 hrs by bacterial reverse mutation test; format: toxicity, organism-based; conditions: salmonella enterica subsp. enterica serovar typhimurium
[25] = test system: Salmonella typhimurium; assay: Toxic mutagenic effect in Salmonella Typhimurium TA1537 in presence of rat liver microsomes after 48 hrs by bacterial reverse mutation test; format: toxicity, organism-based; conditions: salmonella enterica subsp. enterica serovar typhimurium
[26] = test system: Mycobacterium tuberculosis; assay: Antimycobacterial activity against Mycobacterium tuberculosis H37Rv in human THP1 cells after 4 hrs; format: functional, organism-based; conditions: THP-1
Procedure, shortened: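 PMA-differentiated human THP-1 macrophages infected 4 h with H37Rv, washed, then 20 µg/ml SM for 20 h to kill extracellular bacilli. Compound pulse for 4 h, washout, further 68-h culture. Lysis in 0.1% SDS, plating on 7H11 agar, colonies counted after 16 d at 37 °C; n = 3.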

[27] = test system: Salmonella typhimurium; assay: Toxic mutagenic effect in Salmonella Typhimurium TA98 in presence of rat liver microsomes after 48 hrs by bacterial reverse mutation test; format: toxicity, organism-based; conditions: salmonella enterica subsp. enterica serovar typhimurium
[28] = test system: Salmonella typhimurium; assay: Toxic mutagenic effect in Salmonella Typhimurium TA100 in presence of rat liver microsomes after 48 hrs by bacterial reverse mutation test; format: toxicity, organism-based; conditions: salmonella enterica subsp. enterica serovar typhimurium
[29] = test system: Mycobacterium tuberculosis; assay: Antimycobacterial activity against Mycobacterium tuberculosis Kurono infected ICR mouse assessed as reduction in viable lung bacterial count at 40 mg/kg, po administered once daily measured after 28 days; format: functional; procedure, shortened: as §1

O=c1cc(-c2ccccc2)oc2c1ccc1ccccc12 [ALPHA-NAPHTHOFLAVONE]
activity at 100 µM [1]: 3.8%

CC[C@@H](CO)NCCN[C@@H](CC)CO [ETHAMBUTOL]
Activity [2]: 95% | Cmax [3]: 3700 ng/mL | AUC(0-t) [4]: 13000 ng·h/mL

CCN(CC)C(=S)S [DITIOCARB]
activity at 100 µM [5]: 38.2% | activity at 100 µM [6]: 55%

NNC(=O)c1ccncc1 [ISONIAZID]
Activity [7]: 95% | AUC(0-t) [8]: 22900 ng·h/mL

CO[C@H]1/C=C/O[C@@]2(C)Oc3c(C)c(O)c4c(O)c(c(/C=N/N5CCN(C)CC5)c(O)c4c3C2=O)NC(=O)/C(C)=C\C=C\[C@H](C)[C@H](O)[C@@H](C)[C@@H](O)[C@@H](C)[C@H](OC(C)=O)[C@@H]1C [RIFAMPIN]
Activity [9]: 95% | concentration at 0.5 h [10]: 3330 ng/mL | concentration at 1 h [11]: 4490 ng/mL | concentration at 2 h [12]: 4520 ng/mL | concentration at 4 h [13]: 3820 ng/mL | concentration at 8 h [14]: 3180 ng/mL | concentration at 16 h [15]: 660 ng/mL

C[C@]1(COc2ccc(N3CCC(Oc4ccc(OC(F)(F)F)cc4)CC3)cc2)Cn2cc([N+](=O)[O-])nc2O1
Activity [16]: Dose-dependent effect | Activity [17]: Dose-dependent effect | Activity [18]: Stable | Activity [19]: Stable | Activity [20]: Stable | Activity [21]: Stable | Activity [22]: Stable | Activity [23]: Stable | Activity [24]: Non-toxic | Activity [25]: Non-toxic | Activity [26]: Dose-dependent effect | Activity [27]: Non-toxic | Activity [28]: Non-toxic

NC(=O)c1cnccn1 [PYRAZINAMIDE]
Activity [2]: 95%

CN[C@@H]1[C@H](O[C@H]2[C@H](O[C@H]3[C@H](O)[C@@H](O)[C@H](N=C(N)N)[C@@H](O)[C@@H]3N=C(N)N)O[C@@H](C)[C@]2(O)C=O)O[C@@H](CO)[C@H](O)[C@H]1O [STREPTOMYCIN]
Activity [29]: 95%

Source: ChEMBL document CHEMBL1143402 (PLoS Med, 2006)
